A short description of series [1]: Terminal half life in Wistar rat at 5 mg/kg, po administered via gavage by LC-MS/MS analysis. The format is ADME, organism-based. The following applies: in vivo, read-out: beta t1/2 (converted). Summed up: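 Wistar rats given a single 5 mg/kg oral dose. Plasma concentration–time profiles were plotted as mean ± SEM and sampled through 24 h postdose.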
Another series deals with HCT-116. The series is described as follows: Antiproliferative activity against human HCT116 cells after 72 hrs by MTT assay. The format is functional, cell-based. The following applies: HCT-116, 72 h.
In a further series the test system is Jurkat. Briefly: cells. Particulars: Homo sapiens; call rule not given here. The format is functional, cell-based.
Series [2] concerns the target T1, Tyrosine-protein kinase JAK3 (Homo sapiens, UniProt P52333).
T1 sequence (P52333 whole entry): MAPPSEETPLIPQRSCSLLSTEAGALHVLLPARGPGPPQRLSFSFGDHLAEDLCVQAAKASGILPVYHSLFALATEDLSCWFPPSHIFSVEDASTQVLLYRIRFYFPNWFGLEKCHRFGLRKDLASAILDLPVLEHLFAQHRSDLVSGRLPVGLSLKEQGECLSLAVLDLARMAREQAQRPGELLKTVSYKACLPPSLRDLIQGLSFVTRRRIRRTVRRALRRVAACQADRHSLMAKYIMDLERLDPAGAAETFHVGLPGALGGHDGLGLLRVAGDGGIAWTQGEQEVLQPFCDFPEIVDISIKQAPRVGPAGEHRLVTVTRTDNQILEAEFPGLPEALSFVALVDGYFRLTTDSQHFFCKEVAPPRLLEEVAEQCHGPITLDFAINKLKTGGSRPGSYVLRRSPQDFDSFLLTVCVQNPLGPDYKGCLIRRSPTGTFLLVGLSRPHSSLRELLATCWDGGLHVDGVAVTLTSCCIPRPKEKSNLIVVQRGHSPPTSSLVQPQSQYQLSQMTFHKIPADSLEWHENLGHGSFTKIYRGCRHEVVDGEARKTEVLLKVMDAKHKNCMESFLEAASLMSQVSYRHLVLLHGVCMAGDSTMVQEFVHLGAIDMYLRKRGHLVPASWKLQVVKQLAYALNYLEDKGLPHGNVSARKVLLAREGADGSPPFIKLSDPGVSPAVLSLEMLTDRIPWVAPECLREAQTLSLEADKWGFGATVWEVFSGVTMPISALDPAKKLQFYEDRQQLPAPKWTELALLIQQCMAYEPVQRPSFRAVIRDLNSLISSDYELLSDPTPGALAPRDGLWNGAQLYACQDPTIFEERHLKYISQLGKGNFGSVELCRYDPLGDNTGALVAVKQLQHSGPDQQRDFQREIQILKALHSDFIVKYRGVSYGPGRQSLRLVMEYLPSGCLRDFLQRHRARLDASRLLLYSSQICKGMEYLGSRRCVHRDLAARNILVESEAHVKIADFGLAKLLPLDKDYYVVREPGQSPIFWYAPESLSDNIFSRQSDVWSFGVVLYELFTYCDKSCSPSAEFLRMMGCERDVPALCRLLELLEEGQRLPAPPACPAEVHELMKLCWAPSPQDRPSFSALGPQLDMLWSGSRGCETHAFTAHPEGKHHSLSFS
Briefly: Inhibition of wild type human JAK3 (I781 to S1124 residues) expressed in mammalian cells assessed as residual activity at 1 uM by KINOMEscan assay relative to control. It counts as cell-based. The following applies: read-out: Activity.

For a further series, the system named is Plasma. The series is described as follows: Drug uptake in Wistar rat plasma at 5 mg/kg, po administered via gavage or 1 mg/kg, iv up to 2 hrs by LC-MS/MS analysis. The following applies: in vivo. It counts as ADME, organism-based. The method, boiled down: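 Wistar rats dosed once at 5 mg/kg po or 1 mg/kg iv. Plasma levels were followed as mean ± SEM over 24 h postdose and checked against the limit of quantitation at each time point.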

For another series, the system named is MV4-11. Briefly: cells. It counts as functional, cell-based. The following applies: Homo sapiens, MV4-11, 48 h.
The target of series [3] is T2, Non-receptor tyrosine-protein kinase TYK2 (Homo sapiens, UniProt P29597). The series is described as follows: Inhibition of wild type human TYK2 (V877 to C1187 residues) expressed in mammalian cells assessed as residual activity at 1 uM by KINOMEscan assay relative to control. It counts as cell-based.
T2 sequence (P29597 whole entry, the tested form may be a part): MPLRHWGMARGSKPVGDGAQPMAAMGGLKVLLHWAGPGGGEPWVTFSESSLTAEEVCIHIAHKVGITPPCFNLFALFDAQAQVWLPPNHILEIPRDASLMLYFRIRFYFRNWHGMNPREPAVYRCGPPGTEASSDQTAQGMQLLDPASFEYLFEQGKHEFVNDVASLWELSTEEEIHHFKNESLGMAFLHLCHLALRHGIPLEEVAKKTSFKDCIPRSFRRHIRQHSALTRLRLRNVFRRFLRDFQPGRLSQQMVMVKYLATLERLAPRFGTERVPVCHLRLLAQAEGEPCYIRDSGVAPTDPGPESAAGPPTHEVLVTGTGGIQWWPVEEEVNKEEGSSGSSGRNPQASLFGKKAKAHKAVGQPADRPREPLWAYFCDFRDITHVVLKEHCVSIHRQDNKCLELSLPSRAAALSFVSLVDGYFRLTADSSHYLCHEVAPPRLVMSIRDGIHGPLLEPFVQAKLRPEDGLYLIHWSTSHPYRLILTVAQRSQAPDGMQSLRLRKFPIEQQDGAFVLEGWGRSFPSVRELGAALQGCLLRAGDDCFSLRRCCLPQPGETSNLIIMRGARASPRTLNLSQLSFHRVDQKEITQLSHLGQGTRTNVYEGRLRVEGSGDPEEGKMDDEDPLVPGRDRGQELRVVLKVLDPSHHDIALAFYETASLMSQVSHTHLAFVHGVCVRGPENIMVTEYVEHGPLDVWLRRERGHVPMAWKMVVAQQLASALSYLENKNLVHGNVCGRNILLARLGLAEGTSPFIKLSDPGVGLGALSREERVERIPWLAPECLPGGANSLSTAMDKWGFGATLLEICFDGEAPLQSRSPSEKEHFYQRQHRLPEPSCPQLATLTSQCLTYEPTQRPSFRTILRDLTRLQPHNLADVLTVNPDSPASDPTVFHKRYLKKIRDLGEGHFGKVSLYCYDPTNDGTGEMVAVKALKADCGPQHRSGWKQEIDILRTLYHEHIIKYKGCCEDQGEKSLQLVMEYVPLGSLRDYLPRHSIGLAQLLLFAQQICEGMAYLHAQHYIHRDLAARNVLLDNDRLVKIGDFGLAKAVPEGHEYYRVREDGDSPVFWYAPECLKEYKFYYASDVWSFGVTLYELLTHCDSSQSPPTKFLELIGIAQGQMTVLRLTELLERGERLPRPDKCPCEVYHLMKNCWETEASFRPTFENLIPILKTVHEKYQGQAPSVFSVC
Series [4] addresses T3, Tyrosine-protein kinase JAK2 (Homo sapiens, UniProt O60674). Briefly: Binding affinity to N-terminal His tagged human recombinant JAK2 (1014 to 1132 residues) expressed in Escherichia coli after 60 to 90 mins by LC/MS analysis. The following applies: read-out: Kd(app).
Series [5] addresses Receptor-type tyrosine-protein kinase FLT3 (Homo sapiens) (UniProt P36888). Briefly: Inhibition of human FLT3 using EAIYAAPFAKKK as substrate at 1 uM in presence of [gamma-33P]-ATP relative to control. The method, boiled down:
(§1)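 Kinase inhibition was tested by radiometric "Hotspot" profiling at a contract laboratory with 10 μM ATP.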

The target in series [6] is Tyrosine-protein kinase JAK1 (Homo sapiens, UniProt P23458). Briefly: Inhibition of human JAK1 using poly[Glu:Tyr] as substrate in presence of [gamma-33P]-ATP. The method, boiled down: as §1
Chain of Tyrosine-protein kinase JAK1 (P23458 whole entry): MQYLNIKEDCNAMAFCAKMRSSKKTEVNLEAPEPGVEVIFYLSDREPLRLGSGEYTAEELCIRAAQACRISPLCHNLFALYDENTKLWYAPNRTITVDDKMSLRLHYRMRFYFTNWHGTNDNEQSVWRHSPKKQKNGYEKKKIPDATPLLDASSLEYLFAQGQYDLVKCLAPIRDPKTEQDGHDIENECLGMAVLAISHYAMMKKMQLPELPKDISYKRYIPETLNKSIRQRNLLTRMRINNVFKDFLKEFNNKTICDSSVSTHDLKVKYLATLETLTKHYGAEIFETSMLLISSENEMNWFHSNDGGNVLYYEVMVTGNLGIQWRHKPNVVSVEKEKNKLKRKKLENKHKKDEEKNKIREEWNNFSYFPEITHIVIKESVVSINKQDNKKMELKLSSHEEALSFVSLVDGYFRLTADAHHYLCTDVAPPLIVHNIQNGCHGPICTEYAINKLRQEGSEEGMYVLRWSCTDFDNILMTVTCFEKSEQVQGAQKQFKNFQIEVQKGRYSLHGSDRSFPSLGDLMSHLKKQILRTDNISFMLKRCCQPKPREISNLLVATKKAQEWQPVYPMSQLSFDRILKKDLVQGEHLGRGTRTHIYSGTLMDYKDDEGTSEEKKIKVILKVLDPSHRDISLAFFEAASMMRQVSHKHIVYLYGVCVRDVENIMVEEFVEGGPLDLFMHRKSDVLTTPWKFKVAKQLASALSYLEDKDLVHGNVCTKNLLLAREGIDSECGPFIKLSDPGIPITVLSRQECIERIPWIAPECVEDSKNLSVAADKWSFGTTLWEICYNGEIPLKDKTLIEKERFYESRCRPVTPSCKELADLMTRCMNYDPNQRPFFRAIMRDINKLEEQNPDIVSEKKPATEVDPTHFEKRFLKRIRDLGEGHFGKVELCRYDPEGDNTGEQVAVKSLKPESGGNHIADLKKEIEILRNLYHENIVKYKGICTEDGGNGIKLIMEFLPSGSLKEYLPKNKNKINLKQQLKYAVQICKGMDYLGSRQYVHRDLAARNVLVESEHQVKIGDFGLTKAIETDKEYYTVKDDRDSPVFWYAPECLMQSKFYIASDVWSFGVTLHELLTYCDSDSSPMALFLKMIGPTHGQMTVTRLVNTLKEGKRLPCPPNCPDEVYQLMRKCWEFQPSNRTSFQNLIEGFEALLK
A further series can be described thus: cells. The format is functional, cell-based. The following applies: Homo sapiens, XG6, 48 h.
In series [7] the target is T3, Tyrosine-protein kinase JAK2. Briefly: Inhibition of wild type human JAK2 (A829 to G1132 residues) expressed in mammalian cells assessed as residual activity at 1 uM by KINOMEscan assay relative to control. The format is cell-based.
The test system of series [8] is KMS-12-BM. The series is described as follows: Induction of apoptosis in human KMS-12-BM cells assessed as increase in cleaved PARP level at 1 to 6 uM after 24 hrs by immunoblotting analysis. The format is functional, cell-based. Summed up: (§2)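 KMS-12-BM and MOLM-14 cells were treated for 24 h and then lysed. Cleaved PARP was detected by immunoblotting.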
The subject of another series is MOLM-14. The series is described as follows: Induction of apoptosis in human MOLM14 cells assessed as increase in cleaved PARP level at 1 to 6 uM after 24 hrs by immunoblotting analysis. The format is functional, cell-based. Summed up:
as §2

In another series the target is Histone deacetylase 8 (Homo sapiens, UniProt Q9BY41). The series is described as follows: Inhibition of C-terminal His tagged human recombinant HDAC8 (1 to 377 residues) expressed in Baculovirus infected insect cells in presence of ATP. Summed up:
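HDAC enzyme inhibition was run by a contract laboratory.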

Series [9] concerns the target T2, Non-receptor tyrosine-protein kinase TYK2. The series is described as follows: Inhibition of human TYK2 using KKSRGDYMTMQIG as substrate in presence of [gamma-33P]-ATP. Summed up:
as §1

The nature of series [10]: Thermodynamic aqueous solubility of the compound at pH 7.4 after 24 hrs by UV absorbance based assay. It counts as physicochemical. Particulars: read-out: Therm_solubility. The method, boiled down:
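A 20 mM DMSO stock was diluted 1:100 into pH 7.4 PBS, then shaken at 250 rpm for 3 or 24 h at 22.5 ± 2.5 °C. The mixture was filtered and the filtrate diluted with acetonitrile/universal buffer. Absorbance was read at 310 nm against a 6.25–200 μM calibration curve, in triplicate.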

The subject of a further series is KG-1. The series is described as follows: cells. It counts as functional, cell-based. Particulars: Homo sapiens, KG-1, 48 h.
The subject of series [11] is KMS-12-BM. The series is described as follows: cells. The format is functional, cell-based. The following applies: Homo sapiens, 48 h.
Series [12] is described as follows: Half life in rat liver microsome preincubated for 5 mins followed by NADPH addition by LC-MS/MS analysis. The format is ADME. The following applies: liver microsomes. On the technique in general: Microsomes from liver hold many membrane-bound enzymes, among them those of drug oxidation.
In a further series the test system is MDA-MB-231. Briefly: cells. It counts as functional, cell-based. The following applies: Homo sapiens, MDA-MB-231, 72 h.

A value given as a limit tells only on which side of the number the result lay.

We go through 1 molecule from ChEMBL document CHEMBL4028864 (J Med Chem, 2017).

For orientation: IC50 means the point on the concentration scale where inhibition reaches its midpoint. The term inhibition denotes the change of the read-out against control, counted positive when it falls.

T3 sequence (O60674 whole entry, the tested form may be a part): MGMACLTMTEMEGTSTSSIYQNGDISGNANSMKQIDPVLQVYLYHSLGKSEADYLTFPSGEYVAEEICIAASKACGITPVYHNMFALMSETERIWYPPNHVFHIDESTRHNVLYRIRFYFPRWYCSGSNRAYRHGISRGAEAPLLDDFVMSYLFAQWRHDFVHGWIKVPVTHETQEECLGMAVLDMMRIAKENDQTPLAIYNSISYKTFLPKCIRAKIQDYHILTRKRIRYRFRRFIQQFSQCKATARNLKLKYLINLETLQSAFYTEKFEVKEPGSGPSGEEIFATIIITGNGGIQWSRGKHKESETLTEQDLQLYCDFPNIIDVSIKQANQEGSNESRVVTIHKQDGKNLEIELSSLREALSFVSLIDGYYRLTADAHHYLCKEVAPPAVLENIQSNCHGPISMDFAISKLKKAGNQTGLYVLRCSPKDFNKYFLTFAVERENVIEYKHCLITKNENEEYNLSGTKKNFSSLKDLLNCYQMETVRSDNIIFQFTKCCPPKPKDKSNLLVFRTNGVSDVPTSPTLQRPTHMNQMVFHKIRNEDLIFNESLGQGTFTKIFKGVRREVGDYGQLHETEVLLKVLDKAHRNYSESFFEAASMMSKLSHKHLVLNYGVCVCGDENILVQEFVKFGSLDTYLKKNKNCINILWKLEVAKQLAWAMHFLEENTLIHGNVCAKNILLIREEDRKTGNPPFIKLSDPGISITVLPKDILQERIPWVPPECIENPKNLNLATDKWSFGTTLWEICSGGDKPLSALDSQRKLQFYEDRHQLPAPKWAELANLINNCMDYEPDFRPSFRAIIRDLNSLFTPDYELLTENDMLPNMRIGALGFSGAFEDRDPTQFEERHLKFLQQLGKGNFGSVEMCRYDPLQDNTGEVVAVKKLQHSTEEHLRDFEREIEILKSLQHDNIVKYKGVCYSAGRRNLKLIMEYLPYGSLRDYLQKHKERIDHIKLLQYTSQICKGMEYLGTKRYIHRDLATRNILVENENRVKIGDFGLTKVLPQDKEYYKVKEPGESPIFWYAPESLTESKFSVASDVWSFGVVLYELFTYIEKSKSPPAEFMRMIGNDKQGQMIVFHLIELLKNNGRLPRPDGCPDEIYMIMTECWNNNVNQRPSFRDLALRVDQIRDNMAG
Chain of Histone deacetylase 8 (Q9BY41 whole entry, the tested form may be a part): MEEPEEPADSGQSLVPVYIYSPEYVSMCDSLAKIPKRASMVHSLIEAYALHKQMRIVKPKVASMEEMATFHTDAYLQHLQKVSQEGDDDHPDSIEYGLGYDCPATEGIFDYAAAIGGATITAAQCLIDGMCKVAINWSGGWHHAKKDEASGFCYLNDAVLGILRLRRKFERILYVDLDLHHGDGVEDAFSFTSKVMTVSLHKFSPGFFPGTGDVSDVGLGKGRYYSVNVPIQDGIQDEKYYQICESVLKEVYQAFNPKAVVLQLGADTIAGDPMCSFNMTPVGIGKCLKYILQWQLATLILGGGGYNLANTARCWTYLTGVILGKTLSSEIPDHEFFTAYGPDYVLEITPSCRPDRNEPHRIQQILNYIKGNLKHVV
Chain of Receptor-type tyrosine-protein kinase FLT3 (Homo sapiens) (P36888 whole entry): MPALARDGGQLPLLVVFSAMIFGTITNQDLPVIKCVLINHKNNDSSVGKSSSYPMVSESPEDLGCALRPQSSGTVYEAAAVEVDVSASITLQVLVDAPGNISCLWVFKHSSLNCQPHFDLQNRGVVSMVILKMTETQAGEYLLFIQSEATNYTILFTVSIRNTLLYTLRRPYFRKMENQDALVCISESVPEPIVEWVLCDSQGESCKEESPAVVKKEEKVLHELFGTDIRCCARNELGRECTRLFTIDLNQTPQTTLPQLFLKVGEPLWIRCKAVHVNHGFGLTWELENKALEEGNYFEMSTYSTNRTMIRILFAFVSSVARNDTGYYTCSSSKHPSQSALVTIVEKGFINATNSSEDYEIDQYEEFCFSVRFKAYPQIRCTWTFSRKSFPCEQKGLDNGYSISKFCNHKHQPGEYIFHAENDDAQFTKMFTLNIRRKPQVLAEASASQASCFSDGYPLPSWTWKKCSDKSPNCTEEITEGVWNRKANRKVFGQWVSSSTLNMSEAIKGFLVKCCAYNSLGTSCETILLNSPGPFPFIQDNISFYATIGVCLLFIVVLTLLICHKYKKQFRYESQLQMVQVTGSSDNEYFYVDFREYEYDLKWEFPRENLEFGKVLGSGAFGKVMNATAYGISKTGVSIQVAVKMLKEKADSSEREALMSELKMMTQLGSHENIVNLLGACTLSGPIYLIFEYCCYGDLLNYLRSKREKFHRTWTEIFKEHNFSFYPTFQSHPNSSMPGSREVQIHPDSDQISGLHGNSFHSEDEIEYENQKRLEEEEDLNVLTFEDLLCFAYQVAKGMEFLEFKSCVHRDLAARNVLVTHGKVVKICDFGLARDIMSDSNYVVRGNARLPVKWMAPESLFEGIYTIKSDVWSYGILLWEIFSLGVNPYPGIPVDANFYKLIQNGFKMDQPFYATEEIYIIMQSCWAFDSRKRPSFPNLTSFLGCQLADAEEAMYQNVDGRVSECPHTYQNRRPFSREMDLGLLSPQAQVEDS

As to `O=C(CCCCCCn1cc(-c2ncnc3[nH]ccc23)cn1)NO`, the half-life in series [1] is 34.8 min; in series [12], greater than 200 min. Besides, the IC50 was 2320 nM in the series on HCT-116; 470 nM with Jurkat; 460 nM with MV4-11; 17 nM in [6]; 2010 nM in the series “cells”; 469 nM on Histone deacetylase 8. Moreover, the concentration for half-maximal inhibition (IC50) in series [9] was 188 nM; with KG-1, 150 nM; with KMS-12-BM [11], 2020 nM; with MDA-MB-231, 790 nM. Also, the activity at 1 µM in [2] is 0.75%. Besides, the Drug uptake result with Plasma was “Active”. The Activity in series [3] was 3.3%; in series [7], 0%; in the series on KMS-12-BM [8], “Dose-dependent effect”; with MOLM-14, “Dose-dependent effect”. Moreover, the Kd in series [4] came out at 5000 nM. Also, the inhibition in [5] amounted to 27%. Also, the solubility thermodynamic at 24 h in series [10] is greater than 73 µg/mL.
